Data from ChEMBL document CHEMBL2021854, “2-Aminopyrimidine based 4-aminoquinoline anti-plasmodial agents. Synthesis, biological activity, structure-activity relationship and mode of action studies” (Eur J Med Chem, 2012).

How the values were obtained:
Plasmodium falciparum [1] = assay: Resistant factor, ratio of IC50 for chloroquine-resistant Plasmodium falciparum K1 to IC50 for chloroquine-sensitive Plasmodium falciparum 3D7; type: functional
How it was run: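 Resistance factor computed as IC50 against K1 divided by IC50 against 3D7, both from the [3H]hypoxanthine incorporation assay.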

Plasmodium falciparum [2] = assay: Antiplasmodial activity chloroquine-resistant Plasmodium falciparum K1 infected in human A+ erythrocytes assessed as inhibition of [3H]-hypoxanthine incorporation after 24 hrs by scintillation counting; type: functional, organism-based
[3] = Inhibition of beta-hematin formation assessed as Ferriprotoporphyrin IX biomineralisation at 1 mg/ml after 24 hrs; type: functional
How it was run: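 Hemin chloride (0.5 mg/ml in DMSO) mixed with 0.5 M sodium acetate buffer pH 4.4 and drug or solvent control, incubated 37 °C for 24 h. Pellet washed with DMSO to remove unreacted hemin, dissolved in 0.1 N NaOH, absorbance read at 405 nm; percent inhibition relative to control. Highest concentration tested 1 mg/ml.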

Plasmodium falciparum [4] = assay: Antiplasmodial activity chloroquine-sensitive Plasmodium falciparum 3D7 infected in human A+ erythrocytes assessed as inhibition of [3H]-hypoxanthine incorporation after 24 hrs by scintillation counting; type: functional, organism-based
Influenza B virus [5] = assay: Antiviral activity against Influenza B virus infected in MDCK cells assessed as reduction visual scoring of virus-induced cytopathogenicity after 4 days; type: functional, organism-based; details: 96 h
How it was run: (§1)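 MDCK monolayers infected with 100 CCID50 of influenza A (H1N1 or H3N2) or influenza B, with varying compound concentrations. Cytopathicity read when untreated infected controls reached complete CPE.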

Influenza A virus [6] = assay: Antiviral activity against Influenza A virus H3N2 infected in MDCK cells assessed as inhibition of virus-induced cytopathogenicity after 4 days by colorimetric formazan-based MTS assay; type: functional, organism-based; details: 96 h
[7] = Cytotoxicity against MDCK cells assessed as minimum compound concentration required to causes microscopically detectable alteration of normal cell morphology; type: cell-based, Canis lupus familiaris; details: dog
How it was run: (§2)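 Confluent, non-proliferating cell cultures were exposed to the compounds. The endpoint was the minimum concentration producing a microscopically detectable alteration of normal cell morphology.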

Influenza A virus [8] = assay: Antiviral activity against Influenza A virus H3N2 infected in MDCK cells assessed as reduction visual scoring of virus-induced cytopathogenicity after 4 days; type: functional, organism-based; details: 96 h; how it was run: as §1
Influenza B virus [9] = assay: Antiviral activity against Influenza B virus infected in MDCK cells assessed as inhibition of virus-induced cytopathogenicity after 4 days by colorimetric formazan-based MTS assay; type: functional, organism-based; details: 96 h
Felid alphaherpesvirus 1 = assay: Antiviral activity against Feline herpesvirus infected in cat CRFK cells assessed as inhibition of virus-induced cytopathic effect after 4 days by colorimetric formazan-based MTS assay; type: functional, organism-based; details: Felid alphaherpesvirus 1, CRFK, 96 h
[10] = test system: Vesicular stomatitis virus; assay: Antiviral activity against Vesicular stomatitis virus infected in HEL cells assessed as inhibition of virus-induced cytopathogenicity after 4 days; type: functional, organism-based; details: 96 h
How it was run: (§3)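 Confluent HEL or HeLa monolayers infected with 100 CCID50 of virus in the presence of varying compound concentrations.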

HeLa = assay: Cytotoxicity against human HeLa cells assessed as cell viability by colorimetric formazan-based MTS assay
[11] = test system: Feline infectious peritonitis virus; assay: Antiviral activity against FIPV infected in cat CRFK cells assessed as inhibition of virus-induced cytopathic effect after 4 days by colorimetric formazan-based MTS assay; type: functional, cell-based; details: Alphacoronavirus 1, CRFK, 96 h
[12] = Cytotoxicity against cat CRFK cells assessed as cell viability by colorimetric formazan-based MTS assay; parameters: species or system Felis catus; details: CRFK cells
[13] = Cytotoxicity against human HEL cells assessed as minimum compound concentration required to causes microscopically detectable alteration of normal cell morphology; type: cell-based; how it was run: as §2
Human alphaherpesvirus 1 = assay: Antiviral activity against HSV1 KOS infected in HEL cells assessed as inhibition of virus-induced cytopathogenicity after 4 days; type: functional, organism-based; details: Human alphaherpesvirus 1, KOS, 96 h; how it was run: as §3
Human betaherpesvirus 5 [14] = assay: Antiviral activity against Cytomegalovirus AD-169 infected in HEL cells assessed as inhibition of virus plaque formation after 4 days; type: functional, organism-based; details: Human betaherpesvirus 5, AD169, HEL, 96 h
Human alphaherpesvirus 2 = assay: Antiviral activity against HSV2 G infected in HEL cells assessed as inhibition of virus-induced cytopathogenicity after 4 days; type: functional, organism-based; details: Human alphaherpesvirus 2, strain G, 96 h
How it was run: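 Confluent HEL, Vero or HeLa monolayers were inoculated with 100 CCID50 of virus in the presence of varying concentrations of compound. Cytopathicity was scored when it reached completion in untreated, virus-infected control cultures.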

Human betaherpesvirus 5 [15] = assay: Antiviral activity against Human cytomegalovirus Davis infected in HEL cells assessed as inhibition of virus plaque formation after 4 days; type: functional, organism-based; details: Human betaherpesvirus 5, Davis, 96 h
Human alphaherpesvirus 3 = assay: Antiviral activity against […] expressing thymidine kinase infected in HEL cells assessed as reduction of virus plaque formation after 4 days; type: functional, cell-based; details: Human alphaherpesvirus 3, strain Oka vaccine, 96 h

Cc1nc(NCCCNc2ccnc3cc(Cl)ccc23)nc(-c2ccc([N+](=O)[O-])cc2)c1C(=O)OC(C)C
Ratio IC50 (Plasmodium falciparum [1]): 0.3518
IC50 (Plasmodium falciparum [2]): 176 nM
inhibition [3]: 94%
IC50 (Plasmodium falciparum [4]): 500 nM

CC(N)C12CC3CC(CC(C3)C1)C2 (configuration not stated) [RIMANTADINE]
EC50 (Influenza B virus [5]): > 200000 nM
EC50 (Influenza A virus [6]): > 200000 nM
MCC [7]: > 200 µM
EC50 (Influenza A virus [8]): > 200000 nM
EC50 (Influenza B virus [9]): > 200000 nM

Nc1nc(O)c2ncn(COC(CO)CO)c2n1 [GANCICLOVIR]
EC50 (Felid alphaherpesvirus 1): 4100 nM
EC50 [10]: > 100000 nM
CC50 (HeLa): 222000 nM
EC50 [11]: > 100000 nM
CC50 [12]: > 100000 nM
MCC [13]: > 100 µM

CCOC(=O)c1c(C)nc(NCCCC(C)CNc2ccnc3cc(Cl)ccc23)nc1-c1ccccc1 (configuration not stated)
Ratio IC50 (Plasmodium falciparum [1]): 3
IC50 (Plasmodium falciparum [2]): 860 nM
IC50 (Plasmodium falciparum [4]): 287 nM

Nc1ccn(C[C@@H](CO)OCP(=O)(O)O)c(=O)n1 [CIDOFOVIR]
EC50 [10]: > 250000 nM
EC50 (Human alphaherpesvirus 1): 900 nM
EC50 (Human betaherpesvirus 5 [14]): 369 nM
CC50 (HeLa): 50800 nM
EC50 (Human alphaherpesvirus 2): 900 nM
MCC [13]: > 317 µM
EC50 (Human betaherpesvirus 5 [15]): 102 nM

C[C@H]1[C@H](OC(=O)CCC(=O)O)O[C@@H]2O[C@@]3(C)CC[C@H]4[C@H](C)CC[C@@H]1[C@@]24OO3 [ARTESUNATE]
Ratio IC50 (Plasmodium falciparum [1]): 0.5418
IC50 (Plasmodium falciparum [2]): 2.8 nM
IC50 (Plasmodium falciparum [4]): 5.3 nM

Cc1nc(NCCCCNc2ccnc3cc(Cl)ccc23)nc(-c2cccc([N+](=O)[O-])c2)c1C(=O)OC(C)C
Ratio IC50 (Plasmodium falciparum [1]): 0.2756
IC50 (Plasmodium falciparum [2]): 192 nM
inhibition [3]: 92%
IC50 (Plasmodium falciparum [4]): 697 nM

CCOC(=O)c1c(C)nc(NCCCCCCCCCCNc2ccnc3cc(Cl)ccc23)nc1-c1ccccc1
Ratio IC50 (Plasmodium falciparum [1]): 0.2744
IC50 (Plasmodium falciparum [2]): 488 nM
IC50 (Plasmodium falciparum [4]): 1780 nM

O=c1[nH]c(=O)n([C@H]2C[C@H](O)[C@@H](CO)O2)cc1/C=C/Br [BRIVUDINE]
EC50 (Human alphaherpesvirus 3): 19 nM
EC50 [10]: > 250000 nM
CC50 (HeLa): 362000 nM
MCC [13]: > 250 µM

CCOC(=O)c1c(C)nc(NCC(C)Nc2ccnc3cc(Cl)ccc23)nc1-c1ccccc1 (configuration not stated)
Ratio IC50 (Plasmodium falciparum [1]): 1.7683
IC50 (Plasmodium falciparum [2]): 28100 nM
inhibition [3]: 35%
IC50 (Plasmodium falciparum [4]): 15900 nM

Cc1nc(NCCCNc2ccnc3cc(Cl)ccc23)nc(-c2ccccc2[N+](=O)[O-])c1C(=O)OC(C)C
Ratio IC50 (Plasmodium falciparum [1]): 0.1173
IC50 (Plasmodium falciparum [2]): 229 nM
inhibition [3]: 89%
IC50 (Plasmodium falciparum [4]): 1960 nM
